# Test results: ChEMBL document CHEMBL1177712, “Synthesis and characterization of in vitro and in vivo profiles of hydroxybupropion analogues: aids to smoking cessation” (J Med Chem, 2010)
# pIC50: −log10 of the molar value. Calls of active or inactive are those of the source.
# How the values were obtained:
# [1] = target: Sodium-dependent dopamine transporter (Homo sapiens, UniProt Q01959); experiment: Inhibition of [3H]dopamine reuptake at human DAT expressed in HEK293 cells after 90 mins by scintillation counting; format: cell-based
# Sequence of Sodium-dependent dopamine transporter (Q01959 whole entry): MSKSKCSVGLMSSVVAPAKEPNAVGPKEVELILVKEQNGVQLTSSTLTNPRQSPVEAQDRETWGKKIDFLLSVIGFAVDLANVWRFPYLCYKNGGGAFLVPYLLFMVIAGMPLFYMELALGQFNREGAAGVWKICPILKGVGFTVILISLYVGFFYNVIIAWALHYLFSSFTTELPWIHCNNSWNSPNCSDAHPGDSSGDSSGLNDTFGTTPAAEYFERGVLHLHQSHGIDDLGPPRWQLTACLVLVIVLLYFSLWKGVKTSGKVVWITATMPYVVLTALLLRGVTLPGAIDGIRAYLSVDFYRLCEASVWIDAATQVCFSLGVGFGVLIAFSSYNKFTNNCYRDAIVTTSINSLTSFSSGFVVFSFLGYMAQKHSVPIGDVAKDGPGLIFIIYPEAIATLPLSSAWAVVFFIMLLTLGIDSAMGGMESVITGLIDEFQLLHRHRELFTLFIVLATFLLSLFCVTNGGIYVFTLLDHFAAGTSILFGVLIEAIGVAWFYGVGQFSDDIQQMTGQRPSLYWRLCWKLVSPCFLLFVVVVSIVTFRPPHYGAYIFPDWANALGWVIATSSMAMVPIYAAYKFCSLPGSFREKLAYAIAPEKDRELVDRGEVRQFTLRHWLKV
# How it was run: (§1)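 Uptake of [³H]DA or [³H]NE was measured in HEK293 cells stably expressing human DAT or NET. Values are from three independent experiments, each run in triplicate.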
# [2] = target: Sodium-dependent noradrenaline transporter (Homo sapiens, UniProt P23975); experiment: Inhibition of [3H]norepinephrine reuptake at human NET expressed in HEK293 cells after 90 mins by scintillation counting; format: cell-based; how it was run: as §1
# Sequence of Sodium-dependent noradrenaline transporter (P23975 whole entry): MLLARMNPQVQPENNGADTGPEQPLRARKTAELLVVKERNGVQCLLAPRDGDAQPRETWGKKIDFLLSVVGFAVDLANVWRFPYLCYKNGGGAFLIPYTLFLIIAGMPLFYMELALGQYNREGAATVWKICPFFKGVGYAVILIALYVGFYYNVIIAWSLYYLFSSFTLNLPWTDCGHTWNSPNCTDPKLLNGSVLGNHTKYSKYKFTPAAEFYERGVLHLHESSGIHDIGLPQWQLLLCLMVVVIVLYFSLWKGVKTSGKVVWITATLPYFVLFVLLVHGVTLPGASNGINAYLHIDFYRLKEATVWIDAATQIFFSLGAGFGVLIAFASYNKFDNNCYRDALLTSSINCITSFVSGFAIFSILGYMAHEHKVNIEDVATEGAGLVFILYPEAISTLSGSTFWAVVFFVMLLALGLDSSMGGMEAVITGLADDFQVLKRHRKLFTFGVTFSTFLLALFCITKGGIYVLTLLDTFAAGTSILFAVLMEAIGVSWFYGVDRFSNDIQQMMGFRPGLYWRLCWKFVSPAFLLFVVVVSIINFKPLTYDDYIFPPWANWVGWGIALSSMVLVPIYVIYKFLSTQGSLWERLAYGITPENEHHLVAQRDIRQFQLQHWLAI
# [3] = target: Sodium-dependent serotonin transporter (Homo sapiens, UniProt P31645); experiment: Inhibition of [3H]serotonin reuptake at human SERT expressed in HEK293 cells after 90 mins by scintillation counting; format: cell-based
# Sequence of Sodium-dependent serotonin transporter (P31645 whole entry): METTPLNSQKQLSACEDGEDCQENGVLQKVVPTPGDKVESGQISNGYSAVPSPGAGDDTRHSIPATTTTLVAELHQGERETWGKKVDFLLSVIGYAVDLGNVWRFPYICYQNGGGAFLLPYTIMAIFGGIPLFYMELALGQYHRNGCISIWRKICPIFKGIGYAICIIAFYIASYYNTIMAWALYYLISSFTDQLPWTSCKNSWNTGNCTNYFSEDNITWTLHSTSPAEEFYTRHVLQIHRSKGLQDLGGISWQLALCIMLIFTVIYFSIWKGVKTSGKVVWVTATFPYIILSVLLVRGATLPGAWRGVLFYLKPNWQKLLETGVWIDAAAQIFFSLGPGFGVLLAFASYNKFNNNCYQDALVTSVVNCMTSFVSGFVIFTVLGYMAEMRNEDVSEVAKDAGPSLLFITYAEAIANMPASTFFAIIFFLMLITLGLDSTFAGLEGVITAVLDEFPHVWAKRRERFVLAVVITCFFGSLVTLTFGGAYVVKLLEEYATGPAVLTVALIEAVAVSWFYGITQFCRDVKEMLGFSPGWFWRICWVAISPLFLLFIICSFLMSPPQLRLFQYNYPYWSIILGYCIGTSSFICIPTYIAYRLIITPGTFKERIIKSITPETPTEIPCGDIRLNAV
# [4] = target: Neuronal acetylcholine receptor; alpha4/beta2 (Homo sapiens, UniProt P17787+P43681); experiment: Agonist activity at alpha4beta2 nicotinic receptor in human SH-EP1 cells assessed as induction of radiolabeled Rb+ influx at 0.005 to 100 uM by liquid scintillation counting; format: functional, cell-based
# How it was run: (§2)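 Cells were labelled with ⁸⁶Rb⁺ for at least 4 h, then exposed for 5 min in efflux buffer (pH 7.4) to test ligand alone at ~5 nM to 100 μM. The lines were TE671/RD (muscle α1β1γδ), SH-SY5Y (α3β4*) and transfected SH-EP1-hα4β2 or -hα4β4. Efflux was Cerenkov-counted. Non-specific efflux was subtracted, and results were normalized to specific efflux from carbamylcholine (1 mM; 3 mM for SH-SY5Y).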
# [5] = target: T1, Neuronal acetylcholine receptor; alpha4/beta4 (Homo sapiens, UniProt P30926+P43681); experiment: Agonist activity at alpha4beta4 nicotinic receptor in human SH-EP1 cells assessed as induction of radiolabeled Rb+ influx at 0.005 to 100 uM by liquid scintillation counting; format: functional, cell-based; how it was run: as §2
# T1 sequence (P30926 whole entry): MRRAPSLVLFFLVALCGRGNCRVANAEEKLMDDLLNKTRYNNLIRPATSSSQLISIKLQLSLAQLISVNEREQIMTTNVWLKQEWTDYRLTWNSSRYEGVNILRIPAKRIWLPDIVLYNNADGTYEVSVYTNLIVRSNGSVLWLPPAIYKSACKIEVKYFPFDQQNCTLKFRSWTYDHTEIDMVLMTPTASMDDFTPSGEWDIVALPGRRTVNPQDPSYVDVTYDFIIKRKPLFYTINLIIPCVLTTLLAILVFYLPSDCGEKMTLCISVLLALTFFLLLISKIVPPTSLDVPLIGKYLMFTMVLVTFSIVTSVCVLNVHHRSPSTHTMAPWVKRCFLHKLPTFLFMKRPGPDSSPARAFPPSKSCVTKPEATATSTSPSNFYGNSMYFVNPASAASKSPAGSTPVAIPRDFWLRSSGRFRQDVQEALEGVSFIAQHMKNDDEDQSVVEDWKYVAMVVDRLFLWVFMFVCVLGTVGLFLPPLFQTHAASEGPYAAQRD
# T1 sequence (P43681 whole entry): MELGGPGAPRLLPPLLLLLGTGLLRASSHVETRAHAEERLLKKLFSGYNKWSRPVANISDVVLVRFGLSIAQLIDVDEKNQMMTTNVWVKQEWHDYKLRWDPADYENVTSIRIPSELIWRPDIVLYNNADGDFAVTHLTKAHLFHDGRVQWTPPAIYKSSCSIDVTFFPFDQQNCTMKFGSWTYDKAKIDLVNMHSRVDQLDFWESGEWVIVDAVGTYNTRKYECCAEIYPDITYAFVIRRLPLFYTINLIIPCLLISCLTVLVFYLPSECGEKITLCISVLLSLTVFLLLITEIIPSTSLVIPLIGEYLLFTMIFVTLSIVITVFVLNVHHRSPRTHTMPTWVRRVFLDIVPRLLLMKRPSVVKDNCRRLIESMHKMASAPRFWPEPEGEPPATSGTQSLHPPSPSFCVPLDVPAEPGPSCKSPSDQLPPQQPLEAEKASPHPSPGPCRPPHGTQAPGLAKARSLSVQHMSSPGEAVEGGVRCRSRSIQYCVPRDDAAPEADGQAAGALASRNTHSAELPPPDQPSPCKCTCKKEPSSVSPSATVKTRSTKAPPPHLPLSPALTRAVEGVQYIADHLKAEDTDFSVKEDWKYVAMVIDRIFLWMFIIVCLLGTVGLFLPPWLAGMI
# [6] = target: T1, Neuronal acetylcholine receptor; alpha4/beta4; experiment: Antagonist activity at alpha4beta4 nicotinic receptor in human SH-EP1 cells assessed as inhibition varbamylcholine-induced radiolabeled Rb+ influx at by liquid scintillation counting; format: functional, cell-based
# How it was run: (§3)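 ⁸⁶Rb⁺-loaded human cells were given a 5-min efflux with carbamylcholine at EC₈₀–EC₉₀ plus graded test ligand. Non-specific efflux, taken with 100 μM mecamylamine or buffer, was subtracted. IC₅₀ came from a Hill fit of three independent experiments, with SEM given as a multiplication factor.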
# [7] = target: Acetylcholine receptor; alpha1/beta1/delta/gamma (Homo sapiens, UniProt P02708+P07510+P11230+Q07001); experiment: Antagonist activity at alpha-1-beta-1-gamma-delta nicotinic receptor in human TE671 cells assessed as inhibition varbamylcholine-induced radiolabeled Rb+ influx at by liquid scintillation counting; format: functional, cell-based, TE-671; how it was run: as §3
# Sequence of Acetylcholine receptor; alpha1/beta1/delta/gamma (P02708 whole entry): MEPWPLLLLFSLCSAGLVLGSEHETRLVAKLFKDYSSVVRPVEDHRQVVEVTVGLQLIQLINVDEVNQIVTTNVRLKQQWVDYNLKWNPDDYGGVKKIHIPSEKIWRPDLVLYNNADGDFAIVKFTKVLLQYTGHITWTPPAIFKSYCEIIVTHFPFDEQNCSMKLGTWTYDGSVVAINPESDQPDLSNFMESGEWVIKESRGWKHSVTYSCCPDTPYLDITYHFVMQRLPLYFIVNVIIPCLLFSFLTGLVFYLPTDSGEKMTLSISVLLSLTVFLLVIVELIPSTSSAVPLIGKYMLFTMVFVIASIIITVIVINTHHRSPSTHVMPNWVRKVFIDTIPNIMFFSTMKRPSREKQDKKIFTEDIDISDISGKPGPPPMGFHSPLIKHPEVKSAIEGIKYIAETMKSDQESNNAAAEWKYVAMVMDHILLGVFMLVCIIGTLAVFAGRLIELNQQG
# Sequence of Acetylcholine receptor; alpha1/beta1/delta/gamma (P07510 whole entry): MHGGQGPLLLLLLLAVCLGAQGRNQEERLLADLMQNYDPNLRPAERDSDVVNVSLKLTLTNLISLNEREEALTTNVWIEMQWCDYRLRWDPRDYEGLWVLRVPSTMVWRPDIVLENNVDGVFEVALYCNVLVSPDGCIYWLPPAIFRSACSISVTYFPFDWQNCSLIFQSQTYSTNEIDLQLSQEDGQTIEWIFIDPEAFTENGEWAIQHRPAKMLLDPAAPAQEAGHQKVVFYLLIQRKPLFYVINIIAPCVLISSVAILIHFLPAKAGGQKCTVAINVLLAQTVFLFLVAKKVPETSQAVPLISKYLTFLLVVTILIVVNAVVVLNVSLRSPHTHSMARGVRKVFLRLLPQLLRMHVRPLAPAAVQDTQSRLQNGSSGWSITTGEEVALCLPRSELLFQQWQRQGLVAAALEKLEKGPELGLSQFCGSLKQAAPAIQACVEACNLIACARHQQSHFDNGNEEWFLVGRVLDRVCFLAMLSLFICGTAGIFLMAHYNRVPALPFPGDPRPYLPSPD
# Sequence of Acetylcholine receptor; alpha1/beta1/delta/gamma (P11230 whole entry): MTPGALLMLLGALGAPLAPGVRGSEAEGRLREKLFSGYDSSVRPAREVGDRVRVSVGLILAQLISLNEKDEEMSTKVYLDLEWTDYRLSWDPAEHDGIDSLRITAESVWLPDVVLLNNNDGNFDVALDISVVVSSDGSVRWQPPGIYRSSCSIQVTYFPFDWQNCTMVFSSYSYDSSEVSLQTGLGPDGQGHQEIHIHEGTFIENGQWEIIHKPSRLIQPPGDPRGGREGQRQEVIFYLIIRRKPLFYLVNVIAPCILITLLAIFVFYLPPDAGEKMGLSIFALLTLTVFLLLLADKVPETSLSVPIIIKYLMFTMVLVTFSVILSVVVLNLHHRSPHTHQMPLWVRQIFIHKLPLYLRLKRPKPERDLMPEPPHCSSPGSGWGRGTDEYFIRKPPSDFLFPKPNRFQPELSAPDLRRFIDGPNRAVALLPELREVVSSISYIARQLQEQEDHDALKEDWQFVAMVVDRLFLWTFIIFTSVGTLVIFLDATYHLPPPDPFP
# Sequence of Acetylcholine receptor; alpha1/beta1/delta/gamma (Q07001 whole entry): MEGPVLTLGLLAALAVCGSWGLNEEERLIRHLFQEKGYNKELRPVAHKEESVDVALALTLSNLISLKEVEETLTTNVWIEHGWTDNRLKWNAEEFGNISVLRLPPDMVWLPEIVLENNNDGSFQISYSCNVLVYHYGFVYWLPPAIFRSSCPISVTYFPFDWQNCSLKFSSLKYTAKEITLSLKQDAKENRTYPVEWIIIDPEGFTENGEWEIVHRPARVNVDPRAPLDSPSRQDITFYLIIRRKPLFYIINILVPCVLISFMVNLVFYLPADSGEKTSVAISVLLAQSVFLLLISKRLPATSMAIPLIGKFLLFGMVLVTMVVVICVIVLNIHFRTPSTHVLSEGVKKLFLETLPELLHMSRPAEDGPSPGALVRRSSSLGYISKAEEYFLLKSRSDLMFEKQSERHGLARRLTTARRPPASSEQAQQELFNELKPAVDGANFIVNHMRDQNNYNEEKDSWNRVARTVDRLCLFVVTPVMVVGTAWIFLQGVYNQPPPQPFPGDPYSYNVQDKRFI
# SH-SY5Y = experiment: Selectivity ratio of IC50 for alpha3beta4 nicotinic receptor in human SH-SY5Y cells to IC50 for IC50 for human NET; format: cell-based
# SH-EP1 = experiment: Selectivity ratio of IC50 for alpha4beta2 nicotinic receptor in human SH-EP1 cells to IC50 for IC50 for human NET; format: cell-based
# Mus musculus [8] = experiment: Smoke cessation activity in sc dosed ICR mouse assessed as inhibition of nicotine-induced antinociception administered 15 mins before nicotine challenge measured after 5 mins of nicotine infusion by hotplate assay; format: functional, organism-based
# How it was run: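 Male ICR mice (20–25 g) were pretreated with saline or test drug 15 min before nicotine at 2.5 mg/kg sc. They were tested 5 min later on a 55 °C hot plate (40 s cutoff), and the result was expressed as %MPE. AD₅₀ came from at least four doses, with at least 8 mice per dose.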
# Mus musculus [9] = experiment: Smoke cessation activity in sc dosed ICR mouse assessed as inhibition of nicotine-induced antinociception administered 15 mins before nicotine challenge measured after 5 mins of nicotine infusion by tail-flick assay; format: functional, organism-based
# How it was run: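 Radiant-heat tail-flick latency was read 5 min later (10 s cutoff; baseline 2–4 s) and expressed as %MPE. AD₅₀ came from at least four doses, with at least 8 mice per dose.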
# Mus musculus [10] = experiment: Smoke cessation activity in sc dosed ICR mouse assessed as inhibition of nicotine-induced increase in locomotor activity administered 15 mins before nicotine challenge measured after 5 mins of nicotine infusion; format: functional, organism-based
# Mus musculus [11] = experiment: Smoke cessation activity in sc dosed ICR mouse assessed as inhibition of nicotine-induced hypothermia administered 15 mins before nicotine challenge measured after 30 mins of nicotine infusion; format: functional, organism-based
# How it was run: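 Male ICR mice (20–25 g) were pretreated with test drug or saline 15 min before nicotine at 2.5 mg/kg sc. Rectal temperature was taken before and 30 min after nicotine, and the change was calculated. Room temperature was 21–24 °C. AD₅₀ came from at least four doses, with at least 8 mice per dose.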
# Mus musculus [12] = experiment: Toxicity in sc dosed ICR mouse assessed occurrence of sedation; format: organism-based; details: in vivo
# Mus musculus [13] = experiment: Toxicity in sc dosed ICR mouse assessed occurrence of convulsion; format: organism-based; details: in vivo
smiles,measurement,setting,value
CCC[C@@H]1NC(C)(C)CO[C@@]1(O)c1cccc(Cl)c1,pIC50,[1],7.52
same,pIC50,[2],7.51
same,pIC50,[3],5.38
same,Activity,[4],inactive
same,Activity,[5],inactive
same,pIC50,[6],4.74
same,pIC50,[7],5.00
same,Ratio IC50,SH-SY5Y,154
same,Ratio IC50,SH-EP1,240
same,IC50,Mus musculus [8],> 15 mg/kg
same,IC50,Mus musculus [9],0.004 mg/kg
same,IC50,Mus musculus [10],4.7 mg/kg
same,IC50,Mus musculus [11],> 15 mg/kg
same,Activity,Mus musculus [12],Non-toxic
same,Activity,Mus musculus [13],Non-toxic
